For three compounds, CI, Activity and fold change (FC) results are on record in ChEMBL document CHEMBL4014350, “Alkoxyurea-Based Histone Deacetylase Inhibitors Increase Cisplatin Potency in Chemoresistant Cancer Cell Lines” (J Med Chem, 2017).

Each structure is given as a SMILES string. Calls of active or inactive are those of the source. No cut-off for these calls is given here.

The target of assay [1] is T1, Histone deacetylase 1/6 (Homo sapiens) (UniProt Q13547+Q9UBN7). The assay can be described thus: Inhibition of HDAC1/HDAC6 in human Cal27CisR cells assessed as potentiation of 5 uM cisplatin-induced cytotoxicity by measuring combination index at 100 nM preincubated for 48 hrs followed by cisplatin treatment measured after 72 hrs by MTT assay.
Assay [2] has as its system CAL-27. Nature of the assay: Potentiation of 1 uM cisplatin-induced cytotoxicity against human CAL27 cells assessed as decrease in cell viability by measuring combination index at 100 uM preincubated for 48 hrs followed by cisplatin treatment measured after 72 hrs by MTT assay. The class given is functional. Conditions: in the assay text read “at 100 nM” for “at 100 uM”. The gist of the method: (§1)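 Cal27 and cisplatin-resistant Cal27CisR cells were preincubated with the HDAC inhibitor for 48 h, then given cisplatin in combination. Viability was read by MTT after 72 h. The combination index was computed by the Chou–Talalay method: CI > 1 is antagonism, CI = 1 is additive, and CI < 0.9 is synergism. Points with fraction affected below 0.20 were flagged.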

The target in assay [3] is T1, Histone deacetylase 1/6 (Homo sapiens). The assay can be described thus: Inhibition of HDAC1/HDAC6 in human Cal27CisR cells assessed as potentiation of 3.16 uM cisplatin-induced cytotoxicity by measuring combination index at 400 uM preincubated for 48 hrs followed by cisplatin treatment measured after 72 hrs by MTT assay. It counts as cell-based. The gist of the method:
as §1

Assay [4] has the same target. The assay can be described thus: Inhibition of HDAC1/HDAC6 in human Cal27CisR cells assessed as potentiation of 1 uM cisplatin-induced cytotoxicity by measuring combination index at 400 nM preincubated for 48 hrs followed by cisplatin treatment measured after 72 hrs by MTT assay.
In assay [5] the test system is CAL-27. The assay can be described thus: Potentiation of 2 uM cisplatin-induced cytotoxicity against human CAL27 cells assessed as decrease in cell viability by measuring combination index at 400 uM preincubated for 48 hrs followed by cisplatin treatment measured after 72 hrs by MTT assay. Conditions: in the assay text read “at 400 nM” for “at 400 uM”. It counts as functional. In a few lines:
(§2)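 HDAC inhibitor was added 48 h before cisplatin, then cells were exposed to cisplatin for 72 h and viability was read by MTT assay. Combination index was computed by the Chou–Talalay method: CI > 1 is antagonism, CI = 1 additive, CI < 0.9 synergism. Points with fraction affected below 0.20 were flagged.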

Assay [6] deals with T1, Histone deacetylase 1/6 (Homo sapiens). Nature of the assay: Inhibition of HDAC1/HDAC6 in human Cal27CisR cells assessed as potentiation of cisplatin-induced apoptosis at 0.5 uM preincubated for 48 hrs followed by cisplatin treatment for 6 hrs measured after 24 hrs by propidium iodide dye-based flow cytometry (reference value: 20.3%). The class given is cell-based. Further details: scale not given: the % may be the effect or the level left.

The subject of assay [7] is CAL-27. The assay can be described thus: Potentiation of 0.5 uM cisplatin-induced cytotoxicity against human CAL27 cells assessed as decrease in cell viability by measuring combination index at 300 uM preincubated for 48 hrs followed by cisplatin treatment measured after 72 hrs by MTT assay. The class given is functional. Conditions: in the assay text read “at 300 nM” for “at 300 uM”. The gist of the method:
as §1

The subject of assay [8] is CAL-27. The assay can be described thus: Potentiation of 0.5 uM cisplatin-induced cytotoxicity against human CAL27 cells assessed as decrease in cell viability by measuring combination index at 800 uM preincubated for 48 hrs followed by cisplatin treatment measured after 72 hrs by MTT assay. The class given is functional. In a few lines: as §1
The target of assay [9] is T1, Histone deacetylase 1/6 (Homo sapiens). The assay can be described thus: Inhibition of HDAC1/HDAC6 in human Cal27CisR cells assessed as potentiation of cisplatin-induced cytotoxicity by measuring fold reduction in cisplatin IC50 at 0.5 uM preincubated for 48 hrs followed by cisplatin treatment measured after 72 hrs by MTT assay relative to cisplatin alone. It counts as cell-based. In a few lines: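 Cal27CisR cells were pretreated 48 h with 0.5 μM inhibitor, then exposed to increasing cisplatin concentrations for 72 h, with IC50 by MTT. The shift factor is the IC50 of cisplatin alone divided by the IC50 of the combination. Data are mean ± SEM of pooled independent experiments (at least three), each in triplicate, and significance was tested by t test (p < 0.05).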

Assay [10] has the same target. The assay can be described thus: Inhibition of HDAC1/HDAC6 in human Cal27CisR cells assessed as potentiation of 5 uM cisplatin-induced cytotoxicity by measuring combination index at 200 nM preincubated for 48 hrs followed by cisplatin treatment measured after 72 hrs by MTT assay.
The test system of assay [11] is CAL-27. Nature of the assay: Potentiation of 1 uM cisplatin-induced cytotoxicity against human CAL27 cells assessed as decrease in cell viability by measuring combination index at 200 uM preincubated for 48 hrs followed by cisplatin treatment measured after 72 hrs by MTT assay. The class given is functional. The gist of the method:
as §1

Assay [12] has as its target T1, Histone deacetylase 1/6 (Homo sapiens). Nature of the assay: Inhibition of HDAC1/HDAC6 in human Cal27CisR cells assessed as potentiation of 1 uM cisplatin-induced cytotoxicity by measuring combination index at 600 uM preincubated for 48 hrs followed by cisplatin treatment measured after 72 hrs by MTT assay. It counts as cell-based. In a few lines: (§3)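 Cal27CisR cells preincubated 48 h with the HDAC inhibitor, then exposed to cisplatin for 72 h. Viability read by MTT. Combination index calculated by the Chou–Talalay method: CI > 1 antagonism, CI = 1 additive, CI < 0.9 synergism. Points with fraction affected below 0.20 are flagged. Values are the mean of three experiments.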

The subject of assay [13] is CAL-27. Nature of the assay: Potentiation of 5 uM cisplatin-induced cytotoxicity against human CAL27 cells assessed as decrease in cell viability by measuring combination index at 400 uM preincubated for 48 hrs followed by cisplatin treatment measured after 72 hrs by MTT assay. Conditions: in the assay text read “at 400 nM” for “at 400 uM”. It counts as functional. The gist of the method: as §2

Assay [14] concerns the target T1, Histone deacetylase 1/6 (Homo sapiens). Nature of the assay: Inhibition of HDAC1/HDAC6 in human Cal27CisR cells assessed as potentiation of 5 uM cisplatin-induced cytotoxicity by measuring combination index at 300 nM preincubated for 48 hrs followed by cisplatin treatment measured after 72 hrs by MTT assay.
In assay [15] the test system is CAL-27. The assay can be described thus: Potentiation of 5 uM cisplatin-induced cytotoxicity against human CAL27 cells assessed as decrease in cell viability by measuring combination index at 100 uM preincubated for 48 hrs followed by cisplatin treatment measured after 72 hrs by MTT assay. The class given is functional. Conditions: in the assay text read “at 100 nM” for “at 100 uM”. The gist of the method:
as §2

Assay [16] concerns CAL-27. Nature of the assay: Potentiation of 0.316 uM cisplatin-induced cytotoxicity against human CAL27 cells assessed as decrease in cell viability by measuring combination index at 500 uM preincubated for 48 hrs followed by cisplatin treatment measured after 72 hrs by MTT assay. The class given is functional. Conditions: in the assay text read “at 500 nM” for “at 500 uM”. The gist of the method: as §1

In a further assay the test system is Cal27CisR. The assay can be described thus: Induction of apoptosis in human Cal27CisR cells at 1 uM for 48 hrs by propidium iodide dye-based flow cytometry. It counts as functional, cell-based.
Assay [17] has as its system CAL-27. The assay can be described thus: Potentiation of 0.5 uM cisplatin-induced cytotoxicity against human CAL27 cells assessed as decrease in cell viability by measuring combination index at 400 uM preincubated for 48 hrs followed by cisplatin treatment measured after 72 hrs by MTT assay. The class given is functional. Conditions: in the assay text read “at 400 nM” for “at 400 uM”. The gist of the method: as §1

The target of assay [18] is T1, Histone deacetylase 1/6 (Homo sapiens). The assay can be described thus: Inhibition of HDAC1/HDAC6 in human Cal27CisR cells assessed as potentiation of 3.16 uM cisplatin-induced cytotoxicity by measuring combination index at 300 uM preincubated for 48 hrs followed by cisplatin treatment measured after 72 hrs by MTT assay. It counts as cell-based. In a few lines:
as §3

T1 sequence (Q13547 whole entry, looked up): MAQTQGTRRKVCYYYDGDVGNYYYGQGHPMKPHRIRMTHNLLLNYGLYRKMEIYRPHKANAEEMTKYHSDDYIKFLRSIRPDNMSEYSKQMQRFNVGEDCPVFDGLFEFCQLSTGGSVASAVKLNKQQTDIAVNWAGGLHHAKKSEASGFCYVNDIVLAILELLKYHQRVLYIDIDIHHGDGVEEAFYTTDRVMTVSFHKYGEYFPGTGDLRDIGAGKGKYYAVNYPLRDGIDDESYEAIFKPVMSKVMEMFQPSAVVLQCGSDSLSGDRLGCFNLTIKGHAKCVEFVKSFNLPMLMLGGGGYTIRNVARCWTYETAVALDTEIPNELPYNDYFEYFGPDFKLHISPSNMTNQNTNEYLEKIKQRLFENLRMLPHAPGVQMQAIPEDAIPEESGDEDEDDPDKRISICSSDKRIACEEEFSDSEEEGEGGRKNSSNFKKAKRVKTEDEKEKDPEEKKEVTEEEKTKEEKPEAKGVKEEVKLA
T1 sequence (Q9UBN7 whole entry, looked up): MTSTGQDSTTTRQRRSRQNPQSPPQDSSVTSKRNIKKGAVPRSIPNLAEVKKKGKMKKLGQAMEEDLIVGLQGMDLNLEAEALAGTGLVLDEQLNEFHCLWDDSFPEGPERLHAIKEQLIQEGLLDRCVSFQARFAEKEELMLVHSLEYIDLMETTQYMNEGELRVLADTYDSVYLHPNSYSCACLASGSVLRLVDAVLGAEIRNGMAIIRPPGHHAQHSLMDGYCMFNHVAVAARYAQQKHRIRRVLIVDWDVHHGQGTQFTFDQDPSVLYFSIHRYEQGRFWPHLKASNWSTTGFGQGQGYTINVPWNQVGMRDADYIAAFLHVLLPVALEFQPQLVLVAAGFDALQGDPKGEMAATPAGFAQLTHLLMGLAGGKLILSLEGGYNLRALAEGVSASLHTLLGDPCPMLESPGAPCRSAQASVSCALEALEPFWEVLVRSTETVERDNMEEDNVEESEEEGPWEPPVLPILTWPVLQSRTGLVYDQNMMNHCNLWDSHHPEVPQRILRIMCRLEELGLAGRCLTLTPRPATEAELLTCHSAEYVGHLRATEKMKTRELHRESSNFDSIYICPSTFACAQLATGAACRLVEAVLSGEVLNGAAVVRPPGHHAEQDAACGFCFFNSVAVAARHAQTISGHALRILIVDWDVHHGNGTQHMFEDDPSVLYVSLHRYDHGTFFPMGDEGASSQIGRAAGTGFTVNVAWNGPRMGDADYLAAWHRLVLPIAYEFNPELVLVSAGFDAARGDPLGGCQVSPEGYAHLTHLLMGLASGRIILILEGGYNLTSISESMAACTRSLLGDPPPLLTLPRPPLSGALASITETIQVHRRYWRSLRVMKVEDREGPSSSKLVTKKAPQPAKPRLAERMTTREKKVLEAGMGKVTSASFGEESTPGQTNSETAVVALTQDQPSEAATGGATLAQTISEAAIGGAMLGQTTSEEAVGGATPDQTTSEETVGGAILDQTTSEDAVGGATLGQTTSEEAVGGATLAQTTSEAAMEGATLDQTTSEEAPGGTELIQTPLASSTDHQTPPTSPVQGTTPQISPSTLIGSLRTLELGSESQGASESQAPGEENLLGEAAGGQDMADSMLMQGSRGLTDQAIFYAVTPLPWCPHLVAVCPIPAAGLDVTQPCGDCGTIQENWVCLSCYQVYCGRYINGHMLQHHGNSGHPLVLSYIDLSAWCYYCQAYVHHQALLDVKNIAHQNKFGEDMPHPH

Turning to `COc1cc(NC(=O)NOCCCCCC(=O)NO)c2nc(OC)cc(C)c2c1`, the CI was 0.66 in assay [1]; below 0.2 in the assay on CAL-27 [2]; 0.3 in assay [3]; below 0.2 in assay [4]; 0.38 in the assay on CAL-27 [5]; below 0.2 in the assay with CAL-27 [7]. Also, the CI was found to be 0.79 with CAL-27 [8]; 0.38 in [10]; 0.82 with CAL-27 [11]; 0.56 in [12]; 0.36 in the assay with CAL-27 [13]; 0.25 in [14]. The CI turned out to be 0.26 with CAL-27 [15], 0.79 in the assay on CAL-27 [16], 0.75 in the assay on CAL-27 [17] and 0.46 in assay [18]. The Activity in [6] was 59.7%. Also, the fold change (FC) in [9] was 11.2. Besides, the outcome in the assay with Cal27CisR was inactive.
`COc1cc(NC(=O)NOCCCCCC(=O)NO)c2nccc(C)c2c1`: the CI in assay [1] is below 0.2; with CAL-27 [2], below 0.2; in [3], below 0.2; in assay [4], below 0.2; in the assay on CAL-27 [5], 0.27; in the assay on CAL-27 [7], below 0.2. The CI in the assay on CAL-27 [8] was 0.51; in assay [10], below 0.2; in the assay on CAL-27 [11], 0.76; in assay [12], below 0.2; in the assay on CAL-27 [13] it was 0.29; in [14] it was below 0.2. Further, the CI in the assay with CAL-27 [15] is 0.5; with CAL-27 [17] it was 0.91; in [18], below 0.2. For the same compound, in [6], the Activity worked out at 59.7%. The fold change (FC) in [9] amounted to 8.2. Further, the result in the assay with Cal27CisR was inactive.
Regarding `COc1cc(NC(=O)NOCCCCCC(=O)NO)c2ncccc2c1`, the CI was 0.93 with CAL-27 [8], below 0.2 in assay [12] and 0.86 with CAL-27 [16].
